The values that follow come from ChEMBL document CHEMBL4138318, “Discovery of 5-Cyano-6-phenylpyrimidin Derivatives Containing an Acylurea Moiety as Orally Bioavailable Reversal Agents against P-Glycoprotein-Mediated Mutidrug Resistance” (J Med Chem, 2018).

The target in series [1] is ATP-dependent translocase ABCB1 (Homo sapiens, UniProt P08183). Put plainly: Inhibition of ABCB1 in human SW620/AD300 cells assessed as potentiation of paclitaxel-induced cytotoxicity by measuring fold reduction in paclitaxel IC50 at 2 uM after 72 hrs by MTT assay relative to paclitaxel alone. The class given is cell-based. The gist of the method: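 SW620/AD300 cells (~5×10^3/well) treated with graded paclitaxel with or without modulator (2 µM, or 0.5-2 µM in dose series; 0.1% DMSO solvent control) for 72 h; MTT (5 mg/mL stock) added 4 h, absorbance 490 nm. IC50 as mean ± SD of three independent runs; reversal fold = paclitaxel IC50 without/with modulator.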
Chain of ATP-dependent translocase ABCB1 (P08183 whole entry): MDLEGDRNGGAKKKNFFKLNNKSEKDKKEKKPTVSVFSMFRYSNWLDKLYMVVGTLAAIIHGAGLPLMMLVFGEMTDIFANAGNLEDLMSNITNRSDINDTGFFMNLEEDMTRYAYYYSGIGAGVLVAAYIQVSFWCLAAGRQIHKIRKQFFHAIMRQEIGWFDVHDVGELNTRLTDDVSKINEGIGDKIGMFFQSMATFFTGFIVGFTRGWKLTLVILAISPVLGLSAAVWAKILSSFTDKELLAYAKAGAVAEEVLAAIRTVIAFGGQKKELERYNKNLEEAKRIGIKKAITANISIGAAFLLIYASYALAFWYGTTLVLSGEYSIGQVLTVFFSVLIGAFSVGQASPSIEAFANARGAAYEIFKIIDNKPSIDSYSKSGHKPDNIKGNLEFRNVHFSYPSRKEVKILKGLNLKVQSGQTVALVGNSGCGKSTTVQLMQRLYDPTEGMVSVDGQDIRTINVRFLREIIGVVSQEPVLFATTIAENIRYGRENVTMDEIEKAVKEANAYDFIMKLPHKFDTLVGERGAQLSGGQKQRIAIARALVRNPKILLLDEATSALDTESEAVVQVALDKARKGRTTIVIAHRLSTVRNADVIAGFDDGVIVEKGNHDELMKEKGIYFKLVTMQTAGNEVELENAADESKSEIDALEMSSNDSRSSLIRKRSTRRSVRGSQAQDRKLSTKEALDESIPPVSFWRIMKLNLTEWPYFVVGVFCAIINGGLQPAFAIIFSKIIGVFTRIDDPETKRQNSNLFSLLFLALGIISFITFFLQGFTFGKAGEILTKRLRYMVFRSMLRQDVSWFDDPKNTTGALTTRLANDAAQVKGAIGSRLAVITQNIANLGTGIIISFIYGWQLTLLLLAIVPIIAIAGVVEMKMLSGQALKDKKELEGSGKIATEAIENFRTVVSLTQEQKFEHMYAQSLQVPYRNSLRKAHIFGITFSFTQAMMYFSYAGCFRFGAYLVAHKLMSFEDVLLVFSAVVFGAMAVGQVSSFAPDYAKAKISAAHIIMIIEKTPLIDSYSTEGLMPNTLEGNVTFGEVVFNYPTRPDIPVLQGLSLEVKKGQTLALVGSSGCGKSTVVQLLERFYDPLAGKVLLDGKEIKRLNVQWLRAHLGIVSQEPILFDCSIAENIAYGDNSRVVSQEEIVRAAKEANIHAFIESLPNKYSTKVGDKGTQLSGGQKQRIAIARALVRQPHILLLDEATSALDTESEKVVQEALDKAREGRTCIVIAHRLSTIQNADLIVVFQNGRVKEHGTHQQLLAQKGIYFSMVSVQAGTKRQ

Series [2] in a line: Cytotoxicity against human SW620 cells assessed as survival at 2 uM after 72 hrs by MTT assay relative to control. The class given is cell-based, SW-620. The conditions noted are these: read-out: Survival.
Series [3] in a line: Cytotoxicity against human SW620/AD300 cells assessed as survival at 2 uM after 72 hrs by MTT assay relative to control. The series is classed as cell-based. Conditions: read-out: Survival.

Some results are limits rather than exact numbers.

For `COc1cc(-c2nc(SCc3cn(CC(=O)NC(=O)Nc4ccccn4)nn3)nc(Nc3ccc(C(C)C)cc3)c2C#N)cc(OC)c1OC`, the “fold change (FC)” value in series [1] worked out at 13.16. The viability at 72 h, 2 µM in series [2] and in series [3] was over 90% each time.

With `CC(C)c1ccc(-c2nc(SCc3cn(CC(=O)NC(=O)Nc4ccccn4)nn3)nc(Nc3ccc(Cl)cc3)c2C#N)cc1`, the “fold change (FC)” value in series [1] is listed as 1.66. The viability at 72 h, 2 µM in series [2] and in series [3] was over 90% each time.

For `CC(C)c1ccc(-c2nc(SCc3cn(CC(=O)NC(=O)Nc4ccccn4)nn3)nc(Nc3ccccc3F)c2C#N)cc1`, the “fold change (FC)” value in series [1] was determined as 2.74. Moreover, the viability at 72 h, 2 µM in series [2] and in series [3] was over 90% in each case.

As for `N#Cc1c(Nc2cccc(C(F)(F)F)c2)nc(SCc2cn(CC(=O)NC(=O)Nc3ccccn3)nn2)nc1-c1ccc(Br)cc1`, the “fold change (FC)” value in series [1] stood at 2.4. Besides, the viability at 72 h, 2 µM in series [2] and in series [3] was over 90% in each case.

In the case of `COc1cc(-c2nc(SCC(=O)NC(=O)Nc3ccccn3)nc(Nc3ccc(C(F)(F)F)cc3)c2C#N)cc(OC)c1OC`, the “fold change (FC)” value in series [1] is 3.56. Besides, the viability at 72 h, 2 µM in series [2] and in series [3] was over 90% in each case.

Consider `Cc1ccc(-c2nc(SCc3cn(CC(=O)NC(=O)Nc4ccccn4)nn3)nc(Nc3ccc(C(C)C)cc3)c2C#N)cc1`, for which, in series [1], the “fold change (FC)” value is 1.18. The viability at 72 h, 2 µM in series [2] and in series [3] was over 90% in each case.

As to `CC(C)c1ccc(Nc2nc(SCc3cn(CC(=O)NC(=O)Nc4ccccn4)nn3)nc(-c3ccc(Br)cc3)c2C#N)cc1`, the “fold change (FC)” value in series [1] worked out at 1.7. The viability at 72 h, 2 µM in series [2] and in series [3] was over 90% each time.

Regarding `COc1cc(-c2nc(SCc3cn(CC(=O)NC(=O)Nc4ccccn4)nn3)nc(Nc3cccc(Cl)c3)c2C#N)cc(OC)c1OC`, in series [1], the “fold change (FC)” value was 1.37. Moreover, the viability at 72 h, 2 µM in series [2] and in series [3] was over 90% throughout.

For `COc1cc(-c2nc(SCc3ccccc3)nc(Nc3ccc(Cl)cc3)c2C#N)cc(OC)c1OC`, in series [1], the “fold change (FC)” value is listed as 1.24. The viability at 72 h, 2 µM in series [2] and in series [3] was over 90% each time.

With `COc1cc(-c2nc(SCc3ccccc3)nc(Nc3cccc(Cl)c3)c2C#N)cc(OC)c1OC`, the “fold change (FC)” value in series [1] is given as 1.05. For the same molecule, the viability at 72 h, 2 µM in series [2] and in series [3] was over 90% in each case.

With `Cc1ccccc1Nc1nc(SCc2cn(Cc3ccc(Cl)cc3)nn2)nc(-c2ccccc2)c1C#N`, the “fold change (FC)” value in series [1] is listed as 116.

Take `COc1cc(-c2nc(SCC(=O)NC(=O)Nc3ccccn3)nc(Nc3ccccc3Cl)c2C#N)cc(OC)c1OC`: the “fold change (FC)” value in series [1] came out at 38.05. The viability at 72 h, 2 µM in series [2] and in series [3] was over 90% throughout.

As to `Cc1cccc(Nc2nc(SCC(=O)NC(=O)Nc3ccccn3)nc(-c3ccc(C(C)C)cc3)c2C#N)c1`, in series [1], the “fold change (FC)” value is recorded as 2.62. The viability at 72 h, 2 µM in series [2] and in series [3] was over 90% in each case.

On to `CC(C)c1ccc(-c2nc(SCc3cn(CC(=O)NC(=O)Nc4ccccn4)nn3)nc(Nc3ccccc3O)c2C#N)cc1`, for which, in series [1], the “fold change (FC)” value amounted to 13.64. In addition, the viability at 72 h, 2 µM in series [2] and in series [3] was over 90% each time.

For `Cc1ccc(Nc2nc(SCc3cn(CC(=O)NC(=O)Nc4ccccn4)nn3)nc(-c3ccc(Br)cc3)c2C#N)cc1`, the “fold change (FC)” value in series [1] is listed as 1.41. The viability at 72 h, 2 µM in series [2] and in series [3] was over 90% throughout.

With `COc1ccccc1Nc1nc(SCC(=O)NC(=O)Nc2ccccn2)nc(-c2cc(OC)c(OC)c(OC)c2)c1C#N`, in series [1], the “fold change (FC)” value was determined as 8.67. Also, the viability at 72 h, 2 µM in series [2] and in series [3] was over 90% throughout.

Consider `Cc1ccc(Nc2nc(SCc3cn(CC(=O)NC(=O)Nc4ccccn4)nn3)nc(-c3ccc(C(C)C)cc3)c2C#N)cc1`, for which, in series [1], the “fold change (FC)” value turned out to be 6.86. In addition, the viability at 72 h, 2 µM in series [2] and in series [3] was over 90% in each case.

For the molecule `Cc1ccc(Nc2nc(SCc3cn(CC(=O)NC(=O)Nc4ccccn4)nn3)nc(-c3ccc(C)cc3)c2C#N)cc1`, in series [1], the “fold change (FC)” value is on record as 17.37. Besides, the viability at 72 h, 2 µM in series [2] and in series [3] was over 90% in each case.

`Cc1ccccc1Nc1nc(SCc2cn(CC(=O)NC(=O)Nc3ccccn3)nn2)nc(-c2ccc(C(C)C)cc2)c1C#N`: in series [1], the “fold change (FC)” value came out at 4.69. Moreover, the viability at 72 h, 2 µM in series [2] and in series [3] was over 90% throughout.

As for `COc1ccc(Nc2nc(SCC(=O)NC(=O)Nc3ccccn3)nc(-c3ccc(C(C)C)cc3)c2C#N)cc1`, the “fold change (FC)” value in series [1] was 2.17. The viability at 72 h, 2 µM in series [2] and in series [3] was over 90% each time.

`COc1cc(-c2nc(SCC(=O)NC(=O)Nc3ccccn3)nc(Nc3ccc(Cl)cc3)c2C#N)cc(OC)c1OC`: the “fold change (FC)” value in series [1] is 12.61. In addition, the viability at 72 h, 2 µM in series [2] and in series [3] was over 90% each time.

In the case of `COc1cc(-c2nc(SCc3cn(Cc4ccccc4Cl)nn3)nc(Nc3ccc(C)cc3)c2C#N)cc(OC)c1OC`, the “fold change (FC)” value in series [1] amounted to 27.54.

Turning to `CC(C)c1ccc(-c2nc(SCc3cn(CC(=O)NC(=O)Nc4ccccn4)nn3)nc(Nc3ccccc3Cl)c2C#N)cc1`, the “fold change (FC)” value in series [1] is listed as 4.75. Also, the viability at 72 h, 2 µM in series [2] and in series [3] was over 90% in each case.

With `Cc1ccc(Nc2nc(SCc3cn(Cc4ccccc4Cl)nn3)nc(-c3ccc(C(C)C)cc3)c2C#N)cc1`, the “fold change (FC)” value in series [1] is on record as 46.

For `Cc1ccc(Nc2nc(SCc3cn(Cc4ccccc4Cl)nn3)nc(-c3ccc(Br)cc3)c2C#N)cc1`, the “fold change (FC)” value in series [1] was determined as 3.39.

Take `COc1ccc(Nc2nc(SCc3cn(CC(=O)NC(=O)Nc4ccccn4)nn3)nc(-c3ccc(C)cc3)c2C#N)cc1`: in series [1], the “fold change (FC)” value came out at 1.18. Further, the viability at 72 h, 2 µM in series [2] and in series [3] was over 90% throughout.

In the case of `COc1ccccc1Nc1nc(SCc2cn(CC(=O)NC(=O)Nc3ccccn3)nn2)nc(-c2ccc(C(C)C)cc2)c1C#N`, in series [1], the “fold change (FC)” value came out at 10.18. For the same molecule, the viability at 72 h, 2 µM in series [2] and in series [3] was over 90% throughout.

As to `COc1cc(-c2nc(SCC(=O)NC(=O)Nc3ccccn3)nc(Nc3cccc([N+](=O)[O-])c3)c2C#N)cc(OC)c1OC`, the “fold change (FC)” value in series [1] was 82.08. Also, the viability at 72 h, 2 µM in series [2] and in series [3] was over 90% each time.

Turning to `Cc1ccc(Nc2nc(SCC(=O)NC(=O)Nc3ccccn3)nc(-c3ccccc3)c2C#N)cc1`, the “fold change (FC)” value in series [1] was 1.67. The viability at 72 h, 2 µM in series [2] and in series [3] was over 90% in each case.

As for `N#Cc1c(Nc2ccc(Cl)cc2)nc(SCC(=O)NC(=O)Nc2ccccn2)nc1-c1ccc(F)c(F)c1`, the “fold change (FC)” value in series [1] was found to be 3.5. The viability at 72 h, 2 µM in series [2] and in series [3] was over 90% in each case.

For the molecule `COc1cc(-c2nc(SCC(=O)NC(=O)Nc3ccccc3)nc(Nc3ccc(F)cc3)c2C#N)cc(OC)c1OC`, the “fold change (FC)” value in series [1] amounted to 25.37. Further, the viability at 72 h, 2 µM in series [2] and in series [3] was over 90% throughout.

As for `COc1ccccc1Nc1nc(SCc2cn(CC(=O)NC(=O)Nc3ccccn3)nn2)nc(-c2ccc(C)cc2)c1C#N`, the “fold change (FC)” value in series [1] was determined as 10.71. Besides, the viability at 72 h, 2 µM in series [2] and in series [3] was over 90% in each case.

Regarding `N#Cc1c(Nc2cccc(C(F)(F)F)c2)nc(SCC(=O)NC(=O)Nc2ccccn2)nc1-c1ccc(F)c(F)c1`, in series [1], the “fold change (FC)” value is given as 3.11. Besides, the viability at 72 h, 2 µM in series [2] and in series [3] was over 90% each time.

Turning to `N#Cc1c(Nc2ccc(Cl)cc2)nc(SCC(=O)NC(=O)Nc2ccccn2)nc1-c1ccc(Cl)cc1`, in series [1], the “fold change (FC)” value was 2.32. Moreover, the viability at 72 h, 2 µM in series [2] and in series [3] was over 90% in each case.

Turning to `COc1cc(-c2nc(SCc3cn(CC(=O)NC(=O)Nc4ccccn4)nn3)nc(Nc3cccc(C(F)(F)F)c3)c2C#N)cc(OC)c1OC`, the “fold change (FC)” value in series [1] was found to be 1.35. Moreover, the viability at 72 h, 2 µM in series [2] and in series [3] was over 90% throughout.

`CC(C)c1ccc(-c2nc(SCc3cn(CC(=O)NC(=O)Nc4ccccn4)nn3)nc(Nc3cccc(Cl)c3)c2C#N)cc1`: the “fold change (FC)” value in series [1] worked out at 2.71. For the same molecule, the viability at 72 h, 2 µM in series [2] and in series [3] was over 90% in each case.

Consider `Cc1ccc(Nc2nc(SCC(=O)NC(=O)Nc3ccccn3)nc(-c3ccc(C(C)C)cc3)c2C#N)cc1`, for which the “fold change (FC)” value in series [1] was found to be 1.64. The viability at 72 h, 2 µM in series [2] and in series [3] was over 90% throughout.

Take `N#Cc1c(Nc2cccc(C(F)(F)F)c2)nc(SCC(=O)NC(=O)Nc2ccccn2)nc1-c1ccc(Cl)cc1`: in series [1], the “fold change (FC)” value turned out to be 2.86. Further, the viability at 72 h, 2 µM in series [2] and in series [3] was over 90% throughout.

As for `COc1ccccc1Nc1nc(SCC(=O)NC(=O)Nc2ccccc2)nc(-c2cc(OC)c(OC)c(OC)c2)c1C#N`, the “fold change (FC)” value in series [1] was 3.66. The viability at 72 h, 2 µM in series [2] and in series [3] was over 90% each time.

Turning to `Cc1ccc(-c2nc(SCC(=O)NC(=O)Nc3ccccn3)nc(Nc3cccc(C(F)(F)F)c3)c2C#N)cc1`, the “fold change (FC)” value in series [1] is given as 6.06. The viability at 72 h, 2 µM in series [2] and in series [3] was over 90% each time.

For `COc1cc(-c2nc(SCc3cn(CC(=O)NC(=O)Nc4ccccn4)nn3)nc(Nc3ccc(Cl)cc3)c2C#N)cc(OC)c1OC`, the “fold change (FC)” value in series [1] came out at 1.71. The viability at 72 h, 2 µM in series [2] and in series [3] was over 90% each time.

Take `Cc1ccc(Nc2nc(SCc3cn(Cc4ccccc4Cl)nn3)nc(-c3ccc(C)cc3)c2C#N)cc1`: in series [1], the “fold change (FC)” value is given as 21.69.
